Experimental findings from ChEMBL document CHEMBL2417380, “Synthesis, pharmacological assessment, and molecular modeling of 6-chloro-pyridonepezils: new dual AChE inhibitors as potential drugs for the treatment of Alzheimer's disease” (Eur J Med Chem, 2013) are described below.

The target of series [1] is Acetylcholinesterase (Homo sapiens, UniProt P22303). In words: Inhibition of purified human erythrocyte AChE using […] as substrate by Ellman's method.
For series [2], the species on record is Homo sapiens. In words: Selectivity index, ratio of IC50 for human plasma BuChE to IC50 for purified human erythrocyte AChE. Summed up: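 Index computed as hBuChE IC50 divided by hAChE IC50. Both IC50s come from the Ellman assay in 100 mM phosphate buffer, pH 8.0, at 30 °C, read at 412 nm with DTNB 0.2 mM. AChE was purified from human erythrocytes with acetylthiocholine substrate; BuChE came from human serum with butyrylthiocholine substrate, each substrate at 0.4 mM.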

The nature of series [3]: Permeability of the compound at 1 mg/ml after 4 hrs by PAMPA. The format is ADME. The conditions noted are these: read-out: permeability. In short, it runs like this:
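PAMPA-BBB: donor filter impregnated with porcine brain lipid in dodecane (20 mg/mL). Compound dissolved in PBS (pH 7.4)/ethanol (7:3) and filtered before loading into the donor wells. The acceptor wells held PBS/ethanol (7:3). Incubated undisturbed 4 h at 25 °C. Acceptor concentration measured by UV at five wavelengths, in four wells, over at least three independent runs; mean (SD).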

For series [4], the target named is T1, Cholinesterase (Homo sapiens, UniProt P06276). In words: Inhibition of human plasma BuChE using butyrylthiocholine as substrate by Ellman's method. Summed up: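 Ellman spectrophotometric assay with BuChE from human serum in 100 mM phosphate buffer, pH 8.0, at 30 °C. Butyrylthiocholine (0.4 mM) was the substrate and DTNB 0.2 mM. Absorbance change at 412 nm gave IC50 as the concentration giving 50% inhibition. Values are mean ± s.e.m. of at least three experiments run in quadruplicate.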
T1 sequence (P06276 whole entry): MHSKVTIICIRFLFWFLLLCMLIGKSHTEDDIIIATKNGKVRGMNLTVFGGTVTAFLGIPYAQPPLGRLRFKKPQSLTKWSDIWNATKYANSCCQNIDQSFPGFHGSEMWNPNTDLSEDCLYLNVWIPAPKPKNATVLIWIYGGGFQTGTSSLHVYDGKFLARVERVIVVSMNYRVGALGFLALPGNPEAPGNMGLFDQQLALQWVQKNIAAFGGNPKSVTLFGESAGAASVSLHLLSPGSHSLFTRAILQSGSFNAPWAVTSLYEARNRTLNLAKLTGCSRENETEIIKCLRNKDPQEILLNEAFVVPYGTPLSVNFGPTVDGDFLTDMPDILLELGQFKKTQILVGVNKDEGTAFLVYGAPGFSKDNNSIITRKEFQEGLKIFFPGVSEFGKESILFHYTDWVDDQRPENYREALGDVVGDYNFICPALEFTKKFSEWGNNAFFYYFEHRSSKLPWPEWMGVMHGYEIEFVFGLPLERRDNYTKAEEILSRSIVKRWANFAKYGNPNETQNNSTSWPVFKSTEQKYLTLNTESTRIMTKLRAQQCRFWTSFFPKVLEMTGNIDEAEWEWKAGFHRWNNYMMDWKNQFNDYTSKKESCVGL
Background: In Ellman's method for cholinesterases, released thiocholine reacts with DTNB.

The target in series [5] is T1, Cholinesterase. In words: Ratio of donepezil IC50 to compound IC50 for human plasma BuChE.

Sequence of Acetylcholinesterase (P22303 whole entry): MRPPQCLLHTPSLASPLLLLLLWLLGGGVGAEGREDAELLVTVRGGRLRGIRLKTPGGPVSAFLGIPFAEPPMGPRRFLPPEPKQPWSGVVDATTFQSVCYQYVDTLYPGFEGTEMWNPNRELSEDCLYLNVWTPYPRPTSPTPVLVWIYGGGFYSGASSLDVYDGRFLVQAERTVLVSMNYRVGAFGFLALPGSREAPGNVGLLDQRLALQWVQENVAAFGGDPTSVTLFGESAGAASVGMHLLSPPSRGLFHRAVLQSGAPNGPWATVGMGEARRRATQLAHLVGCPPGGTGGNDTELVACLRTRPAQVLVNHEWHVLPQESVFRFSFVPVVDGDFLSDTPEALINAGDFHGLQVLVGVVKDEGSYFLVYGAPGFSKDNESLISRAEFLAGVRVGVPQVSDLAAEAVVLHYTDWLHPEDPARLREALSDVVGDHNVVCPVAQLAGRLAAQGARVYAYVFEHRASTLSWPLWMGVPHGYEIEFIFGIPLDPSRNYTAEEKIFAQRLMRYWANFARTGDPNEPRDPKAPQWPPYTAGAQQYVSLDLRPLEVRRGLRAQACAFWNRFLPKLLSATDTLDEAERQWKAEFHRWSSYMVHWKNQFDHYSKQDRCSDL

Usually IC50 stands for the concentration that gives 50% inhibition. A low value points to higher potency. Take `N#Cc1cc(C#N)c(NCCCCC2CCN(Cc3ccccc3)CC2)nc1Cl`: the IC50 in series [1] is 0.013 µM; in series [4] it was 8.13 µM. Also, the Ratio IC50 in series [2] worked out at 625. The Papp at 4 h, 1 mg/ml in series [3] stood at 6.99 ×10⁻⁶ cm/s.

Regarding `N#Cc1c(Cl)nc(NCCCC2CCN(Cc3ccccc3)CC2)c(C#N)c1-c1ccccc1`, the IC50 in series [1] came out at 3.86 µM; in series [4], 9.41 µM. For the same compound, the Ratio IC50 in series [2] was 2.43. For the same compound, the Papp at 4 h, 1 mg/ml in series [3] stood at 10.1 ×10⁻⁶ cm/s.

For the compound `N#Cc1c(Cl)nc(NC2CCN(Cc3ccccc3)CC2)c(C#N)c1-c1ccccc1`, the IC50 is 9.43 µM in series [1] and greater than 10 µM in series [4].

Regarding `N#Cc1cc(C#N)c(NC2CCN(Cc3ccccc3)CC2)nc1NC1CCN(Cc2ccccc2)CC1`, the IC50 in series [1] was 7.3 µM; in series [4], greater than 10 µM. Moreover, the Papp at 4 h, 1 mg/ml in series [3] amounted to 5 ×10⁻⁶ cm/s.

Regarding `N#Cc1c(Cl)nc(NCCCCC2CCN(Cc3ccccc3)CC2)c(C#N)c1-c1ccccc1`, the figures for the IC50 in series [1] and in series [4] were 0.031 µM and 5.62 µM, respectively. The Ratio IC50 in series [2] is 181. Moreover, the Papp at 4 h, 1 mg/ml in series [3] amounted to 10.3 ×10⁻⁶ cm/s.

For `N#Cc1c(NCCC2CCN(Cc3ccccc3)CC2)nc(NCCC2CCN(Cc3ccccc3)CC2)c(C#N)c1-c1ccccc1`, the figures for the IC50 in series [1] and in series [4] were 9.77 µM and greater than 10 µM, respectively.

Consider `N#Cc1c(Cl)nc(NCCC2CCN(Cc3ccccc3)CC2)c(C#N)c1-c1ccccc1`, for which the results for the IC50 in series [1] and in series [4] were 4.4 µM and greater than 10 µM, respectively.

As to `N#Cc1cc(C#N)c(NCCC2CCN(Cc3ccccc3)CC2)nc1Cl`, the IC50 in series [1] was found to be 0.31 µM; in series [4] it was 0.47 µM. Also, the Ratio IC50 came out at 1.52 in series [2] and 5 in series [5]. Moreover, in series [3], the Papp at 4 h, 1 mg/ml worked out at 8.52 ×10⁻⁶ cm/s.

Regarding `N#Cc1cc(C#N)c(NCCCC2CCN(Cc3ccccc3)CC2)nc1Cl`, the IC50 in series [1] stood at 0.054 µM; in series [4] it was 8.39 µM. For the same compound, the Ratio IC50 in series [2] came to 155. Further, the Papp at 4 h, 1 mg/ml in series [3] turned out to be 5.98 ×10⁻⁶ cm/s.

As for `N#Cc1cc(C#N)c(NC2CCN(Cc3ccccc3)CC2)nc1Cl`, the IC50 was 5.35 µM in series [1] and greater than 10 µM in series [4]. Besides, the Papp at 4 h, 1 mg/ml in series [3] was 7.39 ×10⁻⁶ cm/s.
